Consider two compounds from article PMC7613134 (Nature, 2021).

One series has as its system METTL3/14. The following applies: read-out: Km of SAM for METTL3/14; cited from earlier work.
A further series deals with MOLM-13 cells. The series can be described thus: Polysome fractionation and RT-qPCR in MOLM-13 cells. In kind it is cell-based, human. Put shortly:
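MOLM-13 cells (5 × 10^7) were exposed to DMSO or 1 μM test compound for 72 h, then to 0.1 mg/ml cycloheximide for 5 min at 37 °C. Lysates were fractionated on a sucrose gradient. RNA from each fraction, or total RNA (RNeasy), was quantified by RT-qPCR in triplicate, normalised to GAPDH, using the standard-curve or comparative CT method.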
(Quantitative PCR measures a nucleic acid by following its amplification.)

Series [1] has as its system normal human cord blood CD34+ cells. Nature of the series: Colony-forming efficiency of cord blood CD34+ cells. The following applies: 1, 5 or 10 µM. In kind it is cell-based. In outline: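 Human cord-blood CD34+ cells were plated in StemMACS HSC-CFU semi-solid medium with the test compound at the indicated concentrations or DMSO. Colonies were counted by microscopy 12–14 days after plating.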

Series [2] addresses METTL3/METTL14 heterodimer (Homo sapiens, UniProt Q86U44). The series can be described thus: Surface plasmon resonance. The format is binding. The following applies: 50 µM SAM in running buffer. In general terms: SPR reads the build-up and loss of mass on a sensor chip optically.
In series [3] the test system is human AML patient derived xenografts (PDX). The series can be described thus: Human AML patient derived xenograft. The format is in vivo, mouse. (Xenograft models place foreign cells or tissue in a host animal.)
Series [4] has as its system non-leukaemic haemopoietic cell line HPC7. The format is cell-based.
In a further series the test system is panel of 468 kinases. The series can be described thus: KINOMEscan kinase binding panel. The note with it: 10 µM; inhibition = less than 50% control activity.
Series [5] concerns panel of human AML cell lines. The series can be described thus: Proliferation assay, AML cell line panel. The format is cell-based. The following applies: 0.04-50 μM, read on day 6.
Series [6] concerns primary murine MLL-AF9/Flt3^Itd/+ AML. Nature of the series: Primary murine MLL-AF9/Flt3Itd/+ AML in vivo model. Set-up: species or system mouse.
Series [7] deals with normal haematopoietic stem and progenitor cells (HSPCs). Nature of the series: Colony forming. The following applies: 1 μM, WT Lin- cells. In kind it is cell-based, mouse. Put shortly: (§1)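 Lineage-negative cells from wild-type mice or primary murine AML cells, 10,000 per well, were plated in triplicate wells of M3434 methylcellulose with 1 μM test compound. Colonies were counted after 7 days. Another 10,000 cells were then re-seeded and re-counted weekly through the 3rd replating.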

A further series deals with normal haematopoiesis. The series can be described thus: Toxicity on normal haematopoiesis in vivo. Further details: species or system mouse. The note with it: 50 mg/kg daily for 14 days.
Series [8] is described as follows: Pharmacokinetic analysis in mice. The format is in vivo, mouse. The note with it: single intra-peritoneal dose of 50 mg/kg, over 24h.
Series [9] has as its system MOLM-13 and primary murine AML cells. The series can be described thus: Flow cytometry of differentiation, cell cycle and apoptosis in AML cells. In kind it is cell-based. In outline: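 Human and/or mouse AML cells were exposed to DMSO or test compound and analysed at the indicated timepoints on an LSRFortessa. Myeloid differentiation was read by anti-mouse CD11b PE/Cy5 or anti-human CD11b PE staining. Apoptosis was read by Annexin V staining. Cell cycle was read by BrdU incorporation with FITC or APC BrdU flow kits.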

Series [10] has as its system m6A on poly-A+-enriched RNA, MOLM-13 cells. The series can be described thus: RNA nucleoside quantification by mass spectrometry in MOLM-13. In kind it is cell-based, human. The following applies: MOLM-13, 24 hours.
Series [11] relates to SP1 and BRD4 protein levels, MOLM-13 cells. Nature of the series: Western blot of METTL3 biomarkers in MOLM-13. The format is cell-based, human. The note with it: MOLM-13, 72 hours. In outline: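 MOLM-13 cells were exposed to DMSO or indicated concentrations of test compound for 72 h. Pellets were lysed in 50 mM Tris-HCl pH 8, 450 mM NaCl, 0.1% NP-40 and 1 mM EDTA, with 1 mM DTT and protease/phosphatase inhibitors. Immunoblots were probed with anti-SP1, N- and C-terminal anti-BRD4, and actin or GAPDH antibodies.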

Series [12] deals with m6A peaks on poly-A+-enriched RNA, MOLM-13 cells. The series can be described thus: m6A-meRIP-seq and meRIP-qPCR in MOLM-13 cells. In kind it is cell-based, human.
The next series has as its system primary murine AML cells. Nature of the series: Colony forming. In kind it is cell-based, mouse. The note with it: 1 μM. Put shortly:
as §1

The target of another series is T1, METTL16 (Homo sapiens, UniProt Q86W50).
T1 sequence (Q86W50 1-562): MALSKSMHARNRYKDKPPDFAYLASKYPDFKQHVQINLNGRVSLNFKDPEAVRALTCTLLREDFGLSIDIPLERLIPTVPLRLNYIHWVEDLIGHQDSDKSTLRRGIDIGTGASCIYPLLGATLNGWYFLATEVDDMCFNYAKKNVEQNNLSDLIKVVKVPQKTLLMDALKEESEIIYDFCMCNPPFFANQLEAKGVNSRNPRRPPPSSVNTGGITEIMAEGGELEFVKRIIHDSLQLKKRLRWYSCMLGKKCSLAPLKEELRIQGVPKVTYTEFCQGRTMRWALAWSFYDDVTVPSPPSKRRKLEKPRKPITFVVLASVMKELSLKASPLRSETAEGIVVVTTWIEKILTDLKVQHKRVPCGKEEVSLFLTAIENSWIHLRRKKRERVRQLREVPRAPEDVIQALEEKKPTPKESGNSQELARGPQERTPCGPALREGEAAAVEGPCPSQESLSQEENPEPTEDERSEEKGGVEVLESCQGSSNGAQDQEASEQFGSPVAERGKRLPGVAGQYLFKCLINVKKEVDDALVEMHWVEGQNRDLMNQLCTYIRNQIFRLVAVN
Nature of the series: RNA methyltransferase RFMS activity assay. The format is biochemical. The following applies: dose-range, top concentration 120 μM.

The mark [13] stands for this setting: murine or patient-derived AML cells from treated primary transplants.
Where [14] appears, read: MOLM-13 and primary murine AML cells.

Molecules are shown by their SMILES.

Sequence of METTL3/METTL14 heterodimer (Q86U44 whole entry): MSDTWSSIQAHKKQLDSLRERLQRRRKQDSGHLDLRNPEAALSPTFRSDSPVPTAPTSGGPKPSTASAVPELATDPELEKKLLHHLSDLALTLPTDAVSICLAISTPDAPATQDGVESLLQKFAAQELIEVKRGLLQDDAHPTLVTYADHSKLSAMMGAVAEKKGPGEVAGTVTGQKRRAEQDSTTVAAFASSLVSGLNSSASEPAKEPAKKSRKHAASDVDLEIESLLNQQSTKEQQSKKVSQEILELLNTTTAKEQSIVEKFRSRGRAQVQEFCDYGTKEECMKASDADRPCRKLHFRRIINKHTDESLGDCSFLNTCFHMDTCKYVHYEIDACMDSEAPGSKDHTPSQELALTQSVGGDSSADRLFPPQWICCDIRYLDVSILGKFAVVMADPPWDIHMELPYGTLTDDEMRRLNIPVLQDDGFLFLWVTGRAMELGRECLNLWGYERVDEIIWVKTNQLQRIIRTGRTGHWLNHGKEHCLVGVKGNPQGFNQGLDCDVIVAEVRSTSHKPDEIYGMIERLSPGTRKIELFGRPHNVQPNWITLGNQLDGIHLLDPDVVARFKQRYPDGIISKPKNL
Sequence of METTL3/METTL14 heterodimer (Q9HCE5 whole entry partner): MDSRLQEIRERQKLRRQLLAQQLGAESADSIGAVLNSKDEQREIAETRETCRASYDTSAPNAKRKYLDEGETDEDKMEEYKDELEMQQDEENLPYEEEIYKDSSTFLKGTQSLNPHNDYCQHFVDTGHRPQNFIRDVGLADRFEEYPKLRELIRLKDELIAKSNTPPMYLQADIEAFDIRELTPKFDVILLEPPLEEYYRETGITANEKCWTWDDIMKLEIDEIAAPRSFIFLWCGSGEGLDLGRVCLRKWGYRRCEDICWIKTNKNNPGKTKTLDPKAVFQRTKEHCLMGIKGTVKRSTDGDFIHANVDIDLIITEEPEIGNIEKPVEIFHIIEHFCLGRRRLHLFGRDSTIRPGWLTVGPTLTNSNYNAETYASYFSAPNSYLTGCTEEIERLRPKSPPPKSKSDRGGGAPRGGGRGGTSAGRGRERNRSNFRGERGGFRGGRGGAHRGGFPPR

For `C[S+](CC[C@H](N)C(=O)[O-])C[C@H]1O[C@@H](n2cnc3c(N)ncnc32)[C@H](O)[C@@H]1O` (stereo partly shown) [SAM, S-adenosyl methionine], the Km with METTL3/14 was 0.1 µM.
For the compound `O=C(NCc1cn2cc(CNCC3CCCCC3)ccc2n1)c1cc(=O)n2ccccc2n1` [STM2457], the polysome profile entry in the series with MOLM-13 cells (MOLM-13, 1μM, 72 hours) is “loss of high polysome fractions”. The “overall RNA expression levels of BRD4 and SP1” value with MOLM-13 cells (MOLM-13, RT-qPCR of total RNA) is on record as “showed no alterations”. Further, the “colony-forming ability of normal human cord blood CD34+ cells” value in series [1] was “did not affect”. Further, the “binding mode with SAM in the SPR running buffer” value in series [2] is on record as “co-factor competitive binding mode”. Moreover, the “human CD45+ cells in bone marrow and spleen” value in [3] (50 mg/kg) is “reduction of human CD45^+ cells in bone marrow and spleen”. Besides, in [3] (50 mg/kg IP daily), the “mouse lifespan in PDX” value is reported as “significantly prolonged”; the “toxicity and body weight in PDX mice” value is listed as “no overt toxicity or effect on mouse body weight”. Besides, the “engraftment and AML expansion in PDX” value in series [3] (50 mg/kg IP daily, 3 PDX models) is “impairment of engraftment and AML expansion”. Besides, the “total m6A levels on poly-A+-enriched RNA in PDX bone marrow” value in series [3] (30 or 50 mg/kg) is “significantly reduced”. In [4] (Annexin V, 1 µM), the “apoptosis in normal non-leukaemic haemopoietic cells” value is reported as “not in normal non-leukaemic haemopoietic cells”. In addition, in series [4] (non-leukaemic HPC7, 1 µM), the “differentiation and cell cycle in HPC7” value was “the same effects were not identified”. Further, the “inhibitory effect on kinase panel” value with panel of 468 kinases is “no inhibitory effect”. Moreover, in [5], the “proliferation of human AML cell line panel” value was “significant growth reduction in a concentration-dependent manner”. In series [6] (30 mg/kg), the “CD48+ intensity of L-GMP cells” value is recorded as “increased”, the “engrafted AML cells in bone marrow” value is reported as “reduction in the engrafted AML cells” and the spleen size entry is “reduction in spleen size”. Also, in series [6] (bone marrow, PDX 50 mg/kg and murine model 30 mg/kg), the “CD93+ and L-GMP leukaemia stem cell populations” value was “significantly reduced”. For the same compound, in series [6] (setting [13]), the “AML cells in peripheral blood after re-transplantation” value was “marked decrease” and the lifespan after re-transplantation result is listed as “significant lifespan prolongation”. Besides, the “colony forming of normal haematopoietic stem and progenitor cells (HSPCs)” value in [7] is recorded as “no effect”. In the series on normal haematopoiesis, the “bone marrow HSCs and early progenitors, peripheral blood counts, body weight” value is on record as “No significant changes”; the “m6A levels on poly-A+-enriched RNA of healthy bone marrow” value is “significantly reduced”. Also, the “half-life / exposure in vivo” value in series [8] is reported as “sufficient half-life”. Also, the “apoptosis in human and mouse AML models” value in [9] (Annexin V, 1 µM) is reported as “induced apoptosis”. For the same compound, in series [9] (setting [14]), the “cell cycle (BrdU)” value is “cell cycle arrest” and the “myeloid differentiation (CD11b/Mac1)” value is on record as “significant myeloid differentiation”. In addition, in series [10], the “m6A on poly-A+-enriched RNA” value was “concentration-dependent reduction” and the “other RNA modifications (m6Am, m6_2A, m7G) on poly-A+-enriched RNA” value is reported as “No changes were detected”. The “SP1 and BRD4 protein levels” value in series [11] is listed as “dose-dependent reduction”. Also, the “m6A levels in METTL3-dependent substrates including HOXA10 and MYC (meRIP-qPCR)” value in series [12] (MOLM-13, 1 µM, 24 or 48 hours) is given as “reduced m^6A levels”. Moreover, the “m6A peaks reduced upon treatment” value in [12] (MOLM-13, 1 μM, 48 hours, of 11,909 m6A peaks identified) is 4,666. Besides, in the series on primary murine AML cells, the “clonogenic potential of primary murine AML cells” value is listed as “significantly reduced”. Besides, the “inhibition of METTL16” value against METTL16 is on record as “no inhibition”.
